The record followed here is ChEMBL document CHEMBL1143103, “2-Hydroxyphenacyl azoles and related azolium derivatives as antifungal agents” (Bioorg Med Chem Lett, 2008).

In assay [1] the test system is Candida albicans. The assay can be described thus: Antifungal activity against Candida albicans PTCC 5027 after 24 to 48 hrs by agar dilution method. The assay is classed as functional. In short, it runs like this:
(§1)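 Agar dilution on Sabouraud Dextrose Agar. Plates prepared in triplicate and incubated at 30 °C: yeasts about 24–48 h, moulds about 72 h, dermatophytes about 168 h. MIC taken as the lowest concentration with no growth, in µg/mL. Footnote states duplicate determinations.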
(In general: Agar dilution tests growth on a series of plates holding different concentrations.)

Assay [2] deals with Saccharomyces cerevisiae. The assay can be described thus: Antifungal activity against Saccharomyces cerevisiae PTCC 5177 after 24 to 48 hrs by agar dilution method. The assay is classed as functional. In short, it runs like this:
as §1

In assay [3] the test system is Aspergillus niger. The assay can be described thus: Antifungal activity against Aspergillus niger PTCC 5012 after 72 hrs by agar dilution method. In kind it is functional. In short, it runs like this: as §1
For assay [4], the system named is Microsporum. As to the kind of experiment: Antifungal activity against Microsporum gypseum PTCC 5070 after 168 hrs by agar dilution method. The assay is classed as functional. In short, it runs like this: as §1
A short description of assay [5]: Cytotoxicity against mouse NIH/3T3 cells after 72 hrs by MTT colorimetric assay. As to conditions: NIH3T3, 72 h. The assay is classed as cell-based. A digest of the protocol: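 NIH/3T3 cells in exponential growth were trypsinized and seeded at 5 × 10^4 cells/mL in complete medium. Serial dilutions were added, each in triplicate, with untreated cells as the viability control. After 72 h incubation, MTT (5 mg/mL solution) was added for 1 h. Medium was replaced with DMSO and absorbance read at 492 nm. IC50 was taken from dose-response curves against control; mean ± SD of triplicates.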
(Tetrazolium dyes change colour on reduction, which living cells bring about.)

Values after ≈ are worked out from the molar mass of the structure shown.

Regarding `O=C(Cn1ccnc1)c1ccc(Cl)cc1O`, the minimum inhibitory concentration (MIC) in assay [1] was found to be 64 µg/mL (≈ 270 µM); in assay [2] it was 0.25 µg/mL (≈ 1.06 µM); in assay [3] it was 64 µg/mL (≈ 270 µM); in assay [4] it was 32 µg/mL (≈ 135 µM).

On to `COc1ccc(C(=O)Cn2ccnc2)c(O)c1`, for which the MIC in assay [1] was found to be 8 µg/mL (≈ 34.4 µM); in assay [2], 0.25 µg/mL (≈ 1.08 µM); in assay [3], 16 µg/mL (≈ 68.9 µM); in assay [4] it was 8 µg/mL (≈ 34.4 µM). This molecule also came in with an IC50 in assay [5] of 221 µg/mL (≈ 952 µM).

Take `O=C(Cn1cncn1)c1ccccc1O`: the MIC in assay [1] worked out at 64 µg/mL (≈ 315 µM); in assay [2], 64 µg/mL (≈ 315 µM); in assay [3], 32 µg/mL (≈ 157 µM); in assay [4] it was 64 µg/mL (≈ 315 µM).

In the case of `O=C(Cn1cncn1)c1ccc(Cl)cc1O`, the MIC is 32 µg/mL (≈ 135 µM) in assay [1], 64 µg/mL (≈ 269 µM) in assay [2], 16 µg/mL (≈ 67.3 µM) in assay [3] and 16 µg/mL (≈ 67.3 µM) in assay [4].

Consider `COc1ccc(C(=O)Cn2cncn2)c(O)c1`, for which the MIC in assay [1] was determined as 8 µg/mL (≈ 34.3 µM); in assay [2], 8 µg/mL (≈ 34.3 µM); in assay [3], 32 µg/mL (≈ 137 µM); in assay [4], 16 µg/mL (≈ 68.6 µM). In assay [5], this molecule registered an IC50 of 222 µg/mL (≈ 952 µM).

As for `COc1ccc(C(=O)Cn2c[n+](N)cn2)c(O)c1.[Br-]`, the MIC is 2 µg/mL in assay [1], 4 µg/mL in assay [2], 16 µg/mL in assay [3] and 8 µg/mL in assay [4]. In addition, the IC50 in assay [5] came out at 254 µg/mL.

As for `O=C(Cn1c[n+](CC(=O)c2ccc(Cl)cc2O)cn1)c1ccc(Cl)cc1O.[Br-]`, the MIC worked out at 32 µg/mL in assay [1], 8 µg/mL in assay [2], 64 µg/mL in assay [3] and 32 µg/mL in assay [4].

Regarding `O=C(Cn1cnnc1)c1ccc(Cl)cc1O`, the MIC in assay [1] is 16 µg/mL (≈ 67.3 µM); in assay [2], 16 µg/mL (≈ 67.3 µM); in assay [3], 32 µg/mL (≈ 135 µM); in assay [4], 64 µg/mL (≈ 269 µM).

Turning to `N[n+]1cnn(CC(=O)c2ccccc2O)c1.[Br-]`, the MIC in assay [1] is 64 µg/mL; in assay [2] it was 32 µg/mL; in assay [3] it was 32 µg/mL; in assay [4], 32 µg/mL.

In the case of `O/N=C(\Cn1ccnc1)c1ccccc1O`, the MIC in assay [1] came out at 32 µg/mL (≈ 147 µM); in assay [2], 32 µg/mL (≈ 147 µM); in assay [3] it was 64 µg/mL (≈ 295 µM); in assay [4] it was 64 µg/mL (≈ 295 µM).

Turning to `O=C(Cn1ccnc1)c1ccccc1O`, the MIC in assay [1], in assay [2], in assay [3] and in assay [4] was 64 µg/mL (≈ 316 µM) throughout.

Consider `O=C(Cn1c[n+](CC(=O)c2ccccc2O)cn1)c1ccccc1O.[Br-]`, for which the MIC in assay [1] turned out to be 16 µg/mL; in assay [2], 1 µg/mL; in assay [3] it was 32 µg/mL; in assay [4], 16 µg/mL. The molecule also registered an IC50 in assay [5] of 47 µg/mL.

Take `N[n+]1cnn(CC(=O)c2ccc(Cl)cc2O)c1.[Br-]`: the MIC in assay [1] was found to be 4 µg/mL; in assay [2] it was 0.25 µg/mL; in assay [3], 32 µg/mL; in assay [4], 16 µg/mL. Also, half-maximal inhibition in assay [5] (IC50) required 370 µg/mL.

With `O=C(Cn1cnnc1)c1ccccc1O`, the MIC in assay [1] was found to be 32 µg/mL (≈ 157 µM); in assay [2], 16 µg/mL (≈ 78.7 µM); in assay [3] it was 16 µg/mL (≈ 78.7 µM); in assay [4], 16 µg/mL (≈ 78.7 µM).

Take `COc1ccc(C(=O)Cn2c[n+](CC(=O)c3ccc(OC)cc3O)cn2)c(O)c1.[Br-]`: the MIC in assay [1] turned out to be 8 µg/mL; in assay [2], 4 µg/mL; in assay [3], 16 µg/mL; in assay [4], 16 µg/mL. For the same molecule, it took 98 µg/mL to reach half-maximal inhibition in assay [5] (IC50).

`OC(Cn1cncn1)(Cn1cncn1)c1ccc(F)cc1F` [FLUCONAZOLE]: the MIC in assay [1] was 8 µg/mL (≈ 26.1 µM); in assay [2] it was 32 µg/mL (≈ 104 µM); in assay [3], 32 µg/mL (≈ 104 µM); in assay [4], 32 µg/mL (≈ 104 µM). This molecule also had an IC50 in assay [5] of 387 µg/mL (≈ 1260 µM).

In the case of `Clc1ccc(COC(Cn2ccnc2)c2ccc(Cl)cc2Cl)c(Cl)c1` (stereo not given) [MICONAZOLE], the MIC stood at 1 µg/mL (≈ 2.4 µM) in assay [1], 1 µg/mL (≈ 2.4 µM) in assay [2], 2 µg/mL (≈ 4.81 µM) in assay [3] and 8 µg/mL (≈ 19.2 µM) in assay [4].

The term MIC denotes the smallest concentration in the dilution series that meets the test's criterion for growth inhibition. Read a low MIC as greater potency. Broadly, the IC50 is the concentration that inhibits the measured activity by half. Lower therefore signals inhibition by little substance.
